Assay results from ChEMBL document CHEMBL5058577, “EUbOPEN Chemogenomics Library 2 (Multiplex)” (2022).

System: Fibroblast
Test: Multiplex assay against human fibroblast
Format: toxicity, cell-based
Method in brief: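 Values for tubulin, mitochondrial-mass and membrane-permeability phenotypes are per cents of cells with healthy nuclei. These cells were identified by CellPathfinder machine-learning gating of live cells that had been stained at seeding with Hoechst33342, BioTracker Green Microtubule Cytoskeleton Dye, MitoTracker Red and Annexin V Alexa Fluor 680 and imaged on a CQ1 microscope at 37°C and 5% CO2 after compound addition. The gating first set Hoechst high-intensity objects apart from normal cells, then split normal cells into healthy, pyknosed or fragmented nuclei, and pyknosed cells into mitotic or apoptotic.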

[1] = 12 h, 1 µM, compound concentration 1 uM, replicate 1
[2] = 12 h, 1 µM, compound concentration 1 uM, replicate 2
[3] = 12 h, 10 µM, compound concentration 10 uM, replicate 1
[4] = 12 h, 10 µM, compound concentration 10 uM, replicate 2
[5] = 24 h, 1 µM, compound concentration 1 uM, replicate 1
[6] = 24 h, 1 µM, compound concentration 1 uM, replicate 2
[7] = 24 h, 10 µM, compound concentration 10 uM, replicate 1
[8] = 24 h, 10 µM, compound concentration 10 uM, replicate 2
[9] = 48 h, 1 µM, compound concentration 1 uM, replicate 1
[10] = 48 h, 1 µM, compound concentration 1 uM, replicate 2
[11] = 48 h, 10 µM, compound concentration 10 uM, replicate 1
[12] = 48 h, 10 µM, compound concentration 10 uM, replicate 2

CC(C)COc1ccc(CNC(=O)N(Cc2ccc(F)cc2)C2CCN(C)CC2)cc1 [PIMAVANSERIN]
Population Apoptotic (%) [1]: 65% | Population Fragmented Nuclei (%) [1]: 24% | Population Healthy Nuclei (%) [1]: 62% | Population Hoechst High Intensity Objects (%) [1]: 0% | Population Membrane Permeable-Phenotype (%) [1]: 0% | Population Mitochondria Different-Phenotype (%) [1]: 12% | Population Mitotic Cells (%) [1]: 34% | Population Normal (%) [1]: 100% | Population Pyknosed Nuclei (%) [1]: 12% | Population Tubulin-Different-Phenotype (%) [1]: 35% | Total Cell Count [1]: 179 | Population Apoptotic (%) [2]: 61% | Population Fragmented Nuclei (%) [2]: 40% | Population Healthy Nuclei (%) [2]: 42% | Population Hoechst High Intensity Objects (%) [2]: 1% | Population Membrane Permeable-Phenotype (%) [2]: 7% | Population Mitochondria Different-Phenotype (%) [2]: 4% | Population Mitotic Cells (%) [2]: 38% | Population Normal (%) [2]: 98% | Population Pyknosed Nuclei (%) [2]: 16% | Population Tubulin-Different-Phenotype (%) [2]: 82% | Total Cell Count [2]: 160 | Population Apoptotic (%) [3]: 56% | Population Fragmented Nuclei (%) [3]: 18% | Population Healthy Nuclei (%) [3]: 65% | Population Hoechst High Intensity Objects (%) [3]: 1% | Population Membrane Permeable-Phenotype (%) [3]: 0% | Population Mitochondria Different-Phenotype (%) [3]: 42% | Population Mitotic Cells (%) [3]: 43% | Population Normal (%) [3]: 98% | Population Pyknosed Nuclei (%) [3]: 16% | Population Tubulin-Different-Phenotype (%) [3]: 93% | Total Cell Count [3]: 185 | Population Apoptotic (%) [4]: 51% | Population Fragmented Nuclei (%) [4]: 31% | Population Healthy Nuclei (%) [4]: 42% | Population Hoechst High Intensity Objects (%) [4]: 4% | Population Membrane Permeable-Phenotype (%) [4]: 2% | Population Mitochondria Different-Phenotype (%) [4]: 32% | Population Mitotic Cells (%) [4]: 48% | Population Normal (%) [4]: 95% | Population Pyknosed Nuclei (%) [4]: 26% | Population Tubulin-Different-Phenotype (%) [4]: 81% | Population Apoptotic (%) [5]: 60% | Population Fragmented Nuclei (%) [5]: 21% | Population Healthy Nuclei (%) [5]: 65% | Population Hoechst High Intensity Objects (%) [5]: 2% | Population Membrane Permeable-Phenotype (%) [5]: 1% | Population Mitochondria Different-Phenotype (%) [5]: 5% | Population Mitotic Cells (%) [5]: 39% | Population Normal (%) [5]: 97% | Population Pyknosed Nuclei (%) [5]: 12% | Population Tubulin-Different-Phenotype (%) [5]: 47% | Total Cell Count [5]: 186 | Population Apoptotic (%) [6]: 52% | Population Fragmented Nuclei (%) [6]: 39% | Population Healthy Nuclei (%) [6]: 46% | Population Membrane Permeable-Phenotype (%) [6]: 4% | Population Mitochondria Different-Phenotype (%) [6]: 9% | Population Mitotic Cells (%) [6]: 47% | Population Pyknosed Nuclei (%) [6]: 13% | Population Tubulin-Different-Phenotype (%) [6]: 76% | Total Cell Count [6]: 157 | Population Apoptotic (%) [7]: 83% | Population Fragmented Nuclei (%) [7]: 13% | Population Healthy Nuclei (%) [7]: 67% | Population Hoechst High Intensity Objects (%) [7]: 4% | Population Membrane Permeable-Phenotype (%) [7]: 0% | Population Mitochondria Different-Phenotype (%) [7]: 41% | Population Mitotic Cells (%) [7]: 16% | Population Normal (%) [7]: 95% | Population Pyknosed Nuclei (%) [7]: 18% | Population Tubulin-Different-Phenotype (%) [7]: 92% | Total Cell Count [7]: 170 | Population Apoptotic (%) [8]: 69% | Population Fragmented Nuclei (%) [8]: 27% | Population Healthy Nuclei (%) [8]: 50% | Population Hoechst High Intensity Objects (%) [8]: 8% | Population Membrane Permeable-Phenotype (%) [8]: 3% | Population Mitochondria Different-Phenotype (%) [8]: 38% | Population Mitotic Cells (%) [8]: 30% | Population Normal (%) [8]: 91% | Population Pyknosed Nuclei (%) [8]: 21% | Population Tubulin-Different-Phenotype (%) [8]: 96% | Total Cell Count [8]: 167 | Population Apoptotic (%) [9]: 88% | Population Fragmented Nuclei (%) [9]: 27% | Population Healthy Nuclei (%) [9]: 62% | Population Hoechst High Intensity Objects (%) [9]: 3% | Population Membrane Permeable-Phenotype (%) [9]: 1% | Population Mitochondria Different-Phenotype (%) [9]: 3% | Population Mitotic Cells (%) [9]: 11% | Population Normal (%) [9]: 96% | Population Pyknosed Nuclei (%) [9]: 9% | Population Tubulin-Different-Phenotype (%) [9]: 45% | Total Cell Count [9]: 204 | Population Apoptotic (%) [10]: 52% | Population Fragmented Nuclei (%) [10]: 44% | Population Healthy Nuclei (%) [10]: 44% | Population Hoechst High Intensity Objects (%) [10]: 5% | Population Membrane Permeable-Phenotype (%) [10]: 4% | Population Mitochondria Different-Phenotype (%) [10]: 12% | Population Mitotic Cells (%) [10]: 47% | Population Normal (%) [10]: 94% | Population Pyknosed Nuclei (%) [10]: 10% | Population Tubulin-Different-Phenotype (%) [10]: 64% | Total Cell Count [10]: 167 | Population Apoptotic (%) [11]: 92% | Population Fragmented Nuclei (%) [11]: 15% | Population Healthy Nuclei (%) [11]: 67% | Population Hoechst High Intensity Objects (%) [11]: 12% | Population Membrane Permeable-Phenotype (%) [11]: 0% | Population Mitochondria Different-Phenotype (%) [11]: 44% | Population Mitotic Cells (%) [11]: 8% | Population Normal (%) [11]: 87% | Population Pyknosed Nuclei (%) [11]: 17% | Population Tubulin-Different-Phenotype (%) [11]: 91% | Total Cell Count [11]: 163 | Population Apoptotic (%) [12]: 75% | Population Fragmented Nuclei (%) [12]: 30% | Population Healthy Nuclei (%) [12]: 53% | Population Hoechst High Intensity Objects (%) [12]: 6% | Population Membrane Permeable-Phenotype (%) [12]: 3% | Population Mitochondria Different-Phenotype (%) [12]: 41% | Population Mitotic Cells (%) [12]: 25% | Population Normal (%) [12]: 93% | Population Pyknosed Nuclei (%) [12]: 16% | Population Tubulin-Different-Phenotype (%) [12]: 92% | Total Cell Count [12]: 159
